Measurements taken from ChEMBL document CHEMBL4425187, “A new class of flavonol-based anti-prostate cancer agents: Design, synthesis, and evaluation in cell models” (Bioorg Med Chem Lett, 2016).

What was measured:
PC-3 [1] = test: Potency index, ratio of IC50 for 3',4'-dimethoxyflavonol to IC50 for test compound against human PC3 cells; type: functional
Outline: (§1)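 IC50 from WST-1 proliferation assay in PC-3 (androgen-insensitive) and LNCaP (androgen-sensitive) cells after 3-day exposure at five concentrations, DMSO vehicle control, quercetin positive control. IC50 derived from dose-response curves, mean ± SEM. The index is the parent flavonol IC50 divided by the test compound IC50.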

LNCaP = test: Potency index, ratio of IC50 for 3',4'-dimethoxyflavonol to IC50 for test compound against human LNCAP cells; type: functional; outline: as §1
PWR-1E = test: Cytotoxicity against human PWR-1E cells assessed as inhibition of cell proliferation at 10 to 50 uM after 3 days by WST1 assay; type: cell-based; details: 72 h
PC-3 [2] = test: Induction of apoptosis is human PC3 cells assessed as live cells at 10 uM after 16 hrs by F2N12S/CYTOX AADvanced double-staining based by flow cytometry (reference value: 88%); type: functional
PC-3 [3] = test: Induction of apoptosis is human PC3 cells assessed as early apoptotic cells at 1 uM after 16 hrs by F2N12S/CYTOX AADvanced double-staining based by flow cytometry (reference value: 3%); type: functional
PC-3 [4] = test: Induction of apoptosis is human PC3 cells assessed as late apoptotic/necrotic cells at 5 uM after 16 hrs by F2N12S/CYTOX AADvanced double-staining based by flow cytometry (reference value: 9%); type: functional
PC-3 [5] = test: Cell cycle arrest in human PC3 cells assessed as accumulation in G2/M phase at 10 uM after 24 hrs by propidium iodide staining-based flow cytometry (reference value: 16%); type: functional
PC-3 [6] = test: Induction of apoptosis is human PC3 cells assessed as early apoptotic cells after 16 hrs by F2N12S/CYTOX AADvanced double-staining based by flow cytometry relative to control; type: functional, cell-based
PC-3 [7] = test: Induction of apoptosis is human PC3 cells assessed as early apoptotic cells at 30 uM after 16 hrs by F2N12S/CYTOX AADvanced double-staining based by flow cytometry (reference value: 3%); type: functional
PC-3 [8] = test: Induction of apoptosis is human PC3 cells assessed as early apoptotic cells at 50 uM after 16 hrs by F2N12S/CYTOX AADvanced double-staining based by flow cytometry (reference value: 3%); type: functional
PC-3 [9] = test: Cell cycle arrest in human PC3 cells assessed as accumulation in G0/G1 phase at 10 uM after 20 hrs by propidium iodide staining-based flow cytometry (reference value: 63.7%); type: functional
PC-3 [10] = test: Induction of apoptosis is human PC3 cells assessed as live cells at 5 uM after 16 hrs by F2N12S/CYTOX AADvanced double-staining based by flow cytometry (reference value: 88%); type: functional
PC-3 [11] = test: Cell cycle arrest in human PC3 cells assessed as accumulation in G0/G1 phase at 10 uM after 24 hrs by propidium iodide staining-based flow cytometry (reference value: 69.4%); type: functional
PC-3 [12] = test: Induction of apoptosis is human PC3 cells assessed as live cells at 50 uM after 16 hrs by F2N12S/CYTOX AADvanced double-staining based by flow cytometry (reference value: 88%); type: functional
PC-3 [13] = test: Induction of apoptosis is human PC3 cells assessed as late apoptotic/necrotic cells at 1 uM after 16 hrs by F2N12S/CYTOX AADvanced double-staining based by flow cytometry (reference value: 9%); type: functional
PC-3 [14] = test: Induction of apoptosis is human PC3 cells assessed as late apoptotic/necrotic cells at 100 uM after 16 hrs by F2N12S/CYTOX AADvanced double-staining based by flow cytometry (reference value: 9%); type: functional
PC-3 [15] = test: Induction of apoptosis is human PC3 cells assessed as live cells at 30 uM after 16 hrs by F2N12S/CYTOX AADvanced double-staining based by flow cytometry (reference value: 88%); type: functional
PC-3 [16] = test: Induction of apoptosis is human PC3 cells assessed as live cells at 1 uM after 16 hrs by F2N12S/CYTOX AADvanced double-staining based by flow cytometry (reference value: 88%); type: functional
PC-3 [17] = test: Induction of apoptosis is human PC3 cells assessed as late apoptotic/necrotic cells at 30 uM after 16 hrs by F2N12S/CYTOX AADvanced double-staining based by flow cytometry (reference value: 9%); type: functional
PC-3 [18] = test: Induction of apoptosis is human PC3 cells assessed as late apoptotic/necrotic cells at 50 uM after 16 hrs by F2N12S/CYTOX AADvanced double-staining based by flow cytometry (reference value: 9%); type: functional
PC-3 [19] = test: Induction of apoptosis is human PC3 cells assessed as live cells at 20 uM after 16 hrs by F2N12S/CYTOX AADvanced double-staining based by flow cytometry (reference value: 88%); type: functional
PC-3 [20] = test: Induction of apoptosis is human PC3 cells assessed as early apoptotic cells at 100 uM after 16 hrs byF2N12S/CYTOX AADvanced double-staining based by flow cytometry (reference value: 3%); type: functional
PC-3 [21] = test: Induction of apoptosis is human PC3 cells assessed as live cells at 100 uM after 16 hrs by F2N12S/CYTOX AADvanced double-staining based by flow cytometry (reference value: 88%); type: functional
PC-3 [22] = test: Cell cycle arrest in human PC3 cells assessed as accumulation in G2/M phase at 10 uM after 20 hrs by propidium iodide staining-based flow cytometry (reference value: 17.4%); type: functional

COc1ccc(-c2oc3ccccc3c(=O)c2OCCCCN2CCOCC2)cc1OC
Ratio IC50 (PC-3 [1]): 45
Ratio IC50 (LNCaP): 24

CCCCCCOc1c(-c2ccc(OC)c(OC)c2)oc2ccccc2c1=O
Ratio IC50 (PC-3 [1]): 29
Ratio IC50 (LNCaP): 16

CCCCN(CCCC)CCCCCOc1c(-c2ccc(OC)c(OC)c2)oc2ccccc2c1=O
Ratio IC50 (PC-3 [1]): 102
Ratio IC50 (LNCaP): 41

CCCOc1c(-c2ccc(OC)c(OC)c2)oc2ccccc2c1=O
Ratio IC50 (PC-3 [1]): 41
Ratio IC50 (LNCaP): 32

COc1ccc(-c2oc3ccccc3c(=O)c2OC)cc1OC
Ratio IC50 (PC-3 [1]): 14
Ratio IC50 (LNCaP): 12.5

COc1ccc(-c2oc3ccccc3c(=O)c2OCCCN2CCOCC2)cc1OC
Ratio IC50 (PC-3 [1]): 38
Ratio IC50 (LNCaP): 14

CCCCCOc1c(-c2ccc(OC)c(OC)c2)oc2ccccc2c1=O
Ratio IC50 (PC-3 [1]): 24
Ratio IC50 (LNCaP): 14

COc1ccc(-c2oc3ccccc3c(=O)c2OCCCCCN2CCOCC2)cc1OC
Ratio IC50 (PC-3 [1]): 91
Ratio IC50 (LNCaP): 26

CCCCCCCOc1c(-c2ccc(OC)c(OC)c2)oc2ccccc2c1=O
Ratio IC50 (PC-3 [1]): 5
Ratio IC50 (LNCaP): 5

COc1ccc(-c2oc3ccccc3c(=O)c2OC(C)C)cc1OC
Ratio IC50 (PC-3 [1]): 12
Ratio IC50 (LNCaP): 20

COc1ccc(-c2oc3ccccc3c(=O)c2O)cc1OC [3-HYDROXY-3',4'-DIMETHOXYFLAVONE]
Activity (PWR-1E): Non-Toxic

CCCCN(CCCC)CCCOc1c(-c2ccc(OC)c(OC)c2)oc2ccccc2c1=O
Activity (PC-3 [2]): 15%
Activity (PWR-1E): Non-Toxic
Ratio IC50 (PC-3 [1]): 292
Activity (PC-3 [3]): 4%
Activity (PC-3 [4]): 5%
Activity (PC-3 [5]): 25.1%
Activity (PC-3 [6]): Dose-dependent effect
Activity (PC-3 [7]): 94%
Activity (PC-3 [8]): 88%
Activity (PC-3 [9]): 53.8%
Activity (PC-3 [10]): 50%
Activity (PC-3 [11]): 61.3%
Activity (PC-3 [12]): 0%
Activity (PC-3 [13]): 6%
Activity (PC-3 [14]): 61%
Activity (PC-3 [15]): 1%
Activity (PC-3 [16]): 89%
Activity (PC-3 [17]): 5%
Activity (PC-3 [18]): 11%
Activity (PC-3 [19]): 3%
Ratio IC50 (LNCaP): 84
Activity (PC-3 [20]): 39%
Activity (PC-3 [21]): 0%
Activity (PC-3 [22]): 32%

CCCCOc1c(-c2ccc(OC)c(OC)c2)oc2ccccc2c1=O
Ratio IC50 (PC-3 [1]): 24
Ratio IC50 (LNCaP): 25

CCOc1c(-c2ccc(OC)c(OC)c2)oc2ccccc2c1=O
Ratio IC50 (PC-3 [1]): 30
Ratio IC50 (LNCaP): 21

CCCCN(CCCC)CCCCOc1c(-c2ccc(OC)c(OC)c2)oc2ccccc2c1=O
Ratio IC50 (PC-3 [1]): 152
Ratio IC50 (LNCaP): 47
